Usually EC50 stands for the concentration at which the effect is half-maximal. A high value points to lower potency in that assay. The CC50 is the concentration giving 50% cytotoxicity. Broadly, the EC90 is the point of the concentration-response curve where the effect stands at 90%. Low readings indicate an effect from little substance, high ones a need for much substance. A word on the half-life: it is the time needed for the level to fall by half in the phase considered.

Data set [1] concerns Hepatitis C virus. The experiment in a line: Antiviral activity against Hepatitis C virus subtype 1b replicon in human HuH7 cells after 48 hrs by subgenomic replicon assay. As to conditions: genotype 1b, Huh-7, 48 h. The format is functional, organism-based, Hepacivirus hominis.
A short description of data set [2]: Cytotoxicity against human HuH7 cells. The format is cell-based, Huh-7.
The test system of a further data set is Huh-7. Put plainly: Prodrug stability in human HuH7 cell lysates assessed as monophosphate formation at pH 7.6 after every 1 hr for 11 hrs by NMR assay. The format is ADME, cell-based, Lysate. As to conditions: huh-7, pH 7.6, 11 h. In short, it runs like this:
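HuH7 cell lysate (10^7 cells) in acetone-d6 and Trizma buffer pH 7.6 at 37 °C. 31P NMR taken every 1 h for 11 h. Monophosphate identified by a signal at the shift of an authentic monophosphate.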

Data set [3] has as its system Hepatitis C virus. Put plainly: Antiviral activity against Hepatitis C virus subtype 1b replicon in by replicon assay in presence of adenosine deaminase inhibitor pentostatin. As to conditions: Hepacivirus hominis; genotype 1b. The data set is classed as functional, organism-based. In short, it runs like this: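 Genotype 1b replicon in HUH7 cells, 48 h compound exposure, run with and without the adenosine/adenylate deaminase inhibitor pentostatin.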
On the technique in general: In antiviral work, replicon cells carry a viral genome segment that copies itself.

The nature of data set [4]: Prodrug conversion of the compound after 24 hrs using UV spectroscopic analysis in presence of adenosine deaminase. The data set is classed as ADME. In short, it runs like this: (§1)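 Nucleoside at 44 μM (1 ml, phosphate buffer pH 7.4) with 30 μL adenosine deaminase solution. UV spectra taken at 1 min intervals for 30 min. Conversion judged by the spectrum matching 2'-C-methylguanosine. Reaction followed up to 24 h.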

The nature of data set [5]: Prodrug conversion of the compound using UV spectroscopic analysis in presence of adenosine deaminase. The format is ADME. The essentials:
as §1

Data set [6] is described as follows: Stability of the compound assessed as half life by NMR analysis in presence of carboxypeptidase Y. The format is ADME. The essentials:
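Incubation with carboxypeptidase Y in acetone-d6 and Trizma buffer pH 7.6. 31P NMR spectra taken every 7 min over 14 h to follow loss of starting material and intermediate formation.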

Activity calls are given as the source filed them.

Consider `COCCCOc1nc(N)nc2c1ncn2[C@@H]1O[C@H](CO)[C@@H](O)[C@@]1(C)O`, for which it took 12 µM to reach a half-maximal effect in the data set with Hepatitis C virus [1] (EC50). Also, the CC50 in data set [2] was more than 100 µM.
As to `CCOc1nc(N)nc2c1ncn2[C@@H]1O[C@H](COP(=O)(N[C@@H](C)C(=O)O[C@@H](C)c2ccccc2)Oc2cccc3ccccc23)[C@@H](O)[C@@]1(C)O` (stereo not given in full), in the data set on Huh-7, the Drug metabolism entry was “Active”. Moreover, in the data set with Hepatitis C virus [3], the result was inactive. The molecule also displayed an EC50 in the data set on Hepatitis C virus [1] of 0.085 µM. The half-maximal cytotoxic concentration (CC50) in data set [2] is 12 µM.
Take `CCOc1nc(N)nc2c1ncn2[C@@H]1O[C@H](COP(=O)(N[C@H](C(=O)OCC(C)(C)C)C(C)C)Oc2cccc3ccccc23)[C@@H](O)[C@@]1(C)O` (stereo not given in full): the outcome in the data set with Hepatitis C virus [3] was inactive. This molecule gave a half-maximal effective concentration (EC50) with Hepatitis C virus [1] of 0.17 µM. In data set [2], this molecule displayed a CC50 of 24 µM.
Consider `CNc1nc(N)nc2c1ncn2[C@@H]1O[C@H](CO)[C@@H](O)[C@@]1(C)O`, for which the Drug metabolism entry in data set [4] is given as “Not Active”. For the same molecule, the 50% effective concentration (EC50) in the data set on Hepatitis C virus [1] stood at 13 µM. In addition, in data set [2], the CC50 was more than 100 µM.
As for `C[C@H](NP(=O)(OC[C@H]1O[C@@H](n2cnc3c(NCc4ccccc4)nc(N)nc32)[C@](C)(O)[C@@H]1O)Oc1cccc2ccccc12)C(=O)OCC(C)(C)C` (stereo not given in full), in the data set with Hepatitis C virus [3], the outcome was inactive. In the data set on Hepatitis C virus [1], the concentration for a half-maximal effect (EC50) was 0.79 µM and the 90% effect concentration (EC90) amounted to 2.7 µM. In addition, the midpoint of cytotoxicity in data set [2], the CC50, lay at 15 µM.
Taken in the same sequence, the figures for `C[C@H](NP(=O)(OC[C@H]1O[C@@H](n2cnc3c(Cl)nc(N)nc32)[C@](C)(O)[C@@H]1O)Oc1cccc2ccccc12)C(=O)OCC(C)(C)C` (stereo not given in full) were “inactive”, 0.012 µM, 0.028 µM and 16 µM.
In the case of `COc1nc(N)nc2c1ncn2[C@@H]1O[C@H](COP(=O)(N[C@@H](C)C(=O)OCC(C)(C)C)Oc2cccc3ccccc23)[C@@H](O)[C@@]1(C)O` (stereo not given in full) [BMS-986094], the result in the data set on Hepatitis C virus [3] was inactive. In addition, the 90% effect concentration (EC90) in the data set with Hepatitis C virus [1] worked out at 0.038 µM.
In turn, `C[C@@]1(O)[C@H](O)[C@@H](CO)O[C@H]1n1cnc2c(NCc3ccccc3)nc(N)nc21` returned an EC50 in the data set with Hepatitis C virus [1] of 30 µM.
As for `CSc1nc(N)nc2c1ncn2[C@@H]1O[C@H](COP(=O)(N[C@@H](C)C(=O)OCC(C)(C)C)Oc2cccc3ccccc23)[C@@H](O)[C@@]1(C)O` (stereo not given in full), the outcome in the data set on Hepatitis C virus [3] was inactive. In the data set on Hepatitis C virus [1], this molecule gave an EC50 of 0.037 µM and an EC90 of 0.16 µM. For the same molecule, in data set [2], the half-maximal cytotoxic concentration (CC50) was 41 µM.
For the molecule `C[C@@]1(O)[C@H](O)[C@@H](CO)O[C@H]1n1cnc2c(NCCc3ccccc3)nc(N)nc21`, in the data set with Hepatitis C virus [1], it took 24 µM to reach a half-maximal effect (EC50). Further, in data set [2], the CC50 is more than 100 µM.
As for `CCOc1nc(N)nc2c1ncn2[C@@H]1O[C@H](CO)[C@@H](O)[C@@]1(C)O`, the Drug metabolism entry in data set [5] is listed as “Active”. The midpoint of the response with Hepatitis C virus [1], the EC50, lay at 8.8 µM. The same molecule gave a CC50 in data set [2] of more than 100 µM.
With `CCOc1nc(N)nc2c1ncn2[C@@H]1O[C@H](COP(=O)(N[C@@H](C)C(=O)OCc2ccccc2)Oc2cccc3ccccc23)[C@@H](O)[C@@]1(C)O` (stereo not given in full), in the data set on Hepatitis C virus [3], the result was inactive. Moreover, the EC50 with Hepatitis C virus [1] was found to be 0.04 µM. Further, the 50% cytotoxic concentration (CC50) in data set [2] was determined as 11 µM.
As for `CNc1nc(N)nc2c1ncn2[C@@H]1O[C@H](COP(=O)(N[C@@H](C)C(=O)OCC(C)(C)C)Oc2cccc3ccccc23)[C@@H](O)[C@@]1(C)O` (stereo not given in full), the outcome in the data set with Hepatitis C virus [3] was inactive. In the data set with Hepatitis C virus [1], the response was half-maximal at 0.035 µM (EC50) and the 90% effect concentration (EC90) turned out to be 0.103 µM. In addition, the CC50 in data set [2] came out at 38 µM.
The corresponding values for `CC(C)Oc1nc(N)nc2c1ncn2[C@@H]1O[C@H](COP(=O)(N[C@@H](C)C(=O)OCC(C)(C)C)Oc2cccc3ccccc23)[C@@H](O)[C@@]1(C)O` (stereo not given in full) are “inactive”, 0.023 µM, 0.065 µM and 11 µM.
Turning to `CCOc1nc(N)nc2c1ncn2[C@@H]1O[C@H](COP(=O)(N[C@@H](C)C(=O)OCc2ccc(F)cc2F)Oc2cccc3ccccc23)[C@@H](O)[C@@]1(C)O` (stereo not given in full), the result with Hepatitis C virus [3] was inactive. For the same molecule, in the data set on Hepatitis C virus [1], the 50% effective concentration (EC50) was 0.034 µM. In data set [2], this molecule yielded a 50% cytotoxic concentration (CC50) of 17 µM.
`COc1nc(N)nc2c1ncn2[C@@H]1O[C@H](CO)[C@@H](O)[C@@]1(C)O` [BETA-2'-C-METHYL-6-O-METHYL GUANOSINE]: in the data set with Hepatitis C virus [1], a half-maximal effect (EC50) was put at 4.6 µM. In data set [2], this molecule gave a CC50 of more than 100 µM.
`C[C@@]1(O)[C@H](O)[C@@H](CO)O[C@H]1N1C=NC2C(=O)NC(N)=NC21` (stereo not given in full): the Drug metabolism entry in data set [5] is given as “Active”.
As for `CSc1nc(N)nc2c1ncn2[C@@H]1O[C@H](CO)[C@@H](O)[C@@]1(C)O`, in data set [4], the Drug metabolism entry was “Not Active”. Besides, the EC50 in the data set with Hepatitis C virus [1] stood at 11 µM. In data set [2], this molecule had a CC50 of more than 100 µM.
As to `C[C@@]1(O)[C@H](O)[C@@H](CO)O[C@H]1n1cnc2c(Cl)nc(N)nc21`, the concentration for a half-maximal effect (EC50) in the data set with Hepatitis C virus [1] came out at 8.5 µM. In addition, the CC50 in data set [2] is more than 100 µM.
Turning to `CC(C)Oc1nc(N)nc2c1ncn2[C@@H]1O[C@H](CO)[C@@H](O)[C@@]1(C)O`, in the data set with Hepatitis C virus [1], the EC50 was determined as 9.3 µM. Moreover, the CC50 in data set [2] is more than 100 µM.
Consider `CCOc1nc(N)nc2c1ncn2[C@@H]1O[C@H](COP(=O)(N[C@@H](C)C(=O)OC2CCCCO2)Oc2cccc3ccccc23)[C@@H](O)[C@@]1(C)O` (stereo not given in full), for which, in the data set with Hepatitis C virus [3], the outcome was inactive. The molecule also came in with a concentration for a half-maximal effect (EC50) in the data set on Hepatitis C virus [1] of 0.08 µM. This molecule registered a 50% cytotoxic concentration (CC50) in data set [2] of 47 µM.
In the case of `C[C@H](NP(=O)(OC[C@H]1O[C@@H](n2cnc3c(NCCc4ccccc4)nc(N)nc32)[C@](C)(O)[C@@H]1O)Oc1cccc2ccccc12)C(=O)OCC(C)(C)C` (stereo not given in full), the outcome in the data set with Hepatitis C virus [3] was inactive. In the data set on Hepatitis C virus [1], this molecule yielded an EC50 of 0.27 µM and an EC90 of 1.3 µM. This molecule showed a 50% cytotoxic concentration (CC50) in data set [2] of 42 µM.
Regarding `CCOc1nc(N)nc2c1ncn2[C@@H]1O[C@H](COP(=O)(N[C@@H](C)C(=O)OC(C)C)Oc2cccc3ccccc23)[C@@H](O)[C@@]1(C)O` (stereo not given in full), the result in the data set with Hepatitis C virus [3] was inactive. Also, the concentration for a half-maximal effect (EC50) with Hepatitis C virus [1] stood at 0.14 µM. In addition, the CC50 in data set [2] stood at 40 µM. For the same molecule, in data set [6], the half-life is 4 h.
On to `CCOc1nc(N)nc2c1ncn2[C@@H]1O[C@H](COP(=O)(N[C@@H](C)C(=O)OCC(C)(C)C)Oc2cccc3ccccc23)[C@@H](O)[C@@]1(C)O` (stereo not given in full), for which the outcome in the data set on Hepatitis C virus [3] was inactive. In the data set on Hepatitis C virus [1], this molecule returned a 50% effective concentration (EC50) of 0.008 µM and a 90% effect concentration (EC90) of 0.032 µM. In data set [2], this molecule gave a half-maximal cytotoxic concentration (CC50) of 10 µM.
Taken in the same sequence, the figures for `COCCCOc1nc(N)nc2c1ncn2[C@@H]1O[C@H](COP(=O)(N[C@@H](C)C(=O)OCC(C)(C)C)Oc2cccc3ccccc23)[C@@H](O)[C@@]1(C)O` (stereo not given in full) were “inactive”, 0.043 µM, 0.12 µM and 31 µM.
